Laboratory results: ChEMBL document CHEMBL1122555, “Design, synthesis, and testing of potential antisickling agents. 3. Ethacrynic acid” (J Med Chem, 1984)

Assays:
Format in all cases: ADME
[1] = Compound was evaluated, at a concentration of 20 mM acid, the solubility ratio is obtained by dividing the solubility of sickle hemoglobin (HbS) with the compound (grams per deciliter) by the solubility of the untreated sample (grams per deciliter); conditions: 20000 µM
Method in brief: (§1)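 Sodium salt of acid (made with 1 equiv NaHCO3, 0.18 M stock in 0.15 M phosphate pH 7.4) diluted into HbS (~35 g %, 0.15 M phosphate), deoxygenated with dithionite, sealed in EPR tubes; final drug 5–40 mM. Spun alongside deoxy-HbS buffer control and 40 mM phenylalanine control; solubility at 35 °C, g/dL. Ratio = drug/control solubility; % increase relative to initial minus control; SD reported.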

[2] = Compound was evaluated, at a concentration of 10 mM acid, the solubility ratio is obtained by dividing the solubility of sickle hemoglobin (HbS) with the compound (grams per deciliter) by the solubility of the untreated sample (grams per deciliter); conditions: 10000 µM; method in brief: as §1
[3] = Compound was evaluated, at a concentration of 40 mM acid, for its ability to increase the solubility of sickle haemoglobin; conditions: 40000 µM; method in brief: as §1
[4] = Compound was evaluated, at a concentration of 5 mM acid, the solubility ratio is obtained by dividing the solubility of sickle hemoglobin (HbS) with the compound (grams per deciliter) by the solubility of the untreated sample (grams per deciliter); conditions: 5000 µM; method in brief: as §1
[5] = Compound was evaluated, at a concentration of 10 mM acid, for its ability to increase the solubility of sickle hemoglobin; conditions: 10000 µM; method in brief: as §1
[6] = Compound was evaluated, at a concentration of 5 mM acid, for its ability to increase the solubility of sickle hemoglobin; conditions: 5000 µM; method in brief: as §1
[7] = Compound was evaluated, at a concentration of 20 mM acid, for its ability to increase the solubility of sickle hemoglobin; conditions: 20000 µM; method in brief: as §1
[8] = Compound was evaluated, at a concentration of 40 mM acid, the solubility ratio is obtained by dividing the solubility of sickle hemoglobin (HbS) with the compound (grams per deciliter) by the solubility of the untreated sample (grams per deciliter); conditions: 40000 µM; method in brief: as §1
[9] = Compound was evaluated, at a concentration of 40 mM acid, for its ability to increase the solubility of sickle hemoglobin; conditions: 40000 µM; method in brief: as §1

| Structure (SMILES) | Solubility ratio [1] | Solubility ratio [2] | HbS solubilized [3] [%] | Solubility ratio [4] | HbS solubilized [5] [%] | HbS solubilized [6] [%] | HbS solubilized [7] [%] | Solubility ratio [8] | HbS solubilized [9] [%] |
| --- | --- | --- | --- | --- | --- | --- | --- | --- | --- |
| O=C(O)COCc1ccc(Cl)c(Cl)c1 | 1.321 | 1.166 | 88 | 1.087 | 42.6 | 22.1 | 82.3 | 1.345 |  |
| O=C(O)COCc1ccc(Br)cc1 | 1.233 | 1.118 |  | 1.059 | 25.8 | 13 | 51 | 1.398 | 87.7 |
| C=C(CC)C(=O)c1ccc(OCC(=O)O)c(Cl)c1Cl [ETHACRYNIC ACID] | 1.317 | 1.166 |  | 1.106 | 39.5 | 25.3 | 76.2 | 1.375 | 89.4 |
